According to ChEMBL document CHEMBL5108087, “Synthesis and biological evaluation of paeoveitol D derivatives as new melatonin receptor agonists with antidepressant activities” (RSC Med Chem, 2022):
The source made the active and inactive calls. No cut-off for these calls is given here.

Columns and labels:
Mus musculus [1] = assay: Antidepressant activity in kunming mouse assessed as increase in 5-HT level in frontal cortex at 160 mg/kg, po measured after 14 days by HPLC-ECD analysis; format: functional, organism-based; conditions: time 14.0 day
Outline: (§1)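 Male Kunming mice dosed orally with vehicle or 160 mg kg−1 for 14 days, then killed by cervical dislocation. Brain regions dissected on ice, homogenized in 0.2 M perchloric acid with 0.1 mM EDTA and spun at 4 °C for 20 min. Supernatant analysed by HPLC-ECD at +0.50 V, mobile phase pH 3.0. Amounts given in ng g−1 as mean ± SEM, n = 12.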

[2] = target: T1, Melatonin receptor type 1B (Homo sapiens, UniProt P49286); assay: (§2) Agonist activity at human MT2 receptor transfected in HEK293T cells co-transfected with tet-inducible luciferase reporter plasmid, pCDNA3.1(+)-CMV-betaArrestin2-tev plasmid and TANGO plasmid assessed as relative luminescence unit incubated for 24 hrs by TANGO-GPCR assay based luminescence plate reader analysis; format: functional, cell-based
T1 sequence (P49286 whole entry): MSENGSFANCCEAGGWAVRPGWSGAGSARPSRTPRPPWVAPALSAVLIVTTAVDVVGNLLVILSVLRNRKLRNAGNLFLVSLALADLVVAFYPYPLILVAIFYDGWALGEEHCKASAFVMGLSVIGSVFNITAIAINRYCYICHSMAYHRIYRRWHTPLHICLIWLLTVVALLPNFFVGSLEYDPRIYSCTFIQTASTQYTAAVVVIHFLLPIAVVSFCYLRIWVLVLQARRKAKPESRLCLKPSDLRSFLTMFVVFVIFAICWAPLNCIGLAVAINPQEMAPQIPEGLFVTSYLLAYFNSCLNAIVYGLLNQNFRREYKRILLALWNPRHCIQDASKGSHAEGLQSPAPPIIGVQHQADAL

Mus musculus [3] = assay: Antidepressant activity in Kunming mouse assessed as decrease in immobility time at 80 mg/kg, po administered two times at 1 hrs and 24 hrs and measured at last 4 mins of 6 mins test by forced swim test relative to fluoxetine; format: functional; design: scale not given: the % may be the effect or the level left; conditions: time 1444 min, 24.07 h
Outline: (§3)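 Male Kunming mice, 15–18 g, housed six per cage at 22 ± 1 °C on a 12 h light/dark cycle. Oral dosing 24 h and 1 h before the test. Each mouse placed in a cylinder (25 cm high, 15 cm diameter) holding 10 cm of water at 25 ± 1 °C and made to swim 6 min; immobility over the last 4 min scored by video tracking.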

[4] = Subacute toxicity in Kunming mouse assessed as effect on spleen structure at 240 mg/kg, po administered for 14 days; format: organism-based; conditions: in vivo, 336 h, time 14 day
Outline: (§4)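 Subacute oral study following OECD 425. Animals randomised into two groups of six. Vehicle control received 0.5% CMC-Na orally for 14 consecutive days; the treated group received 240 mg kg−1 body weight orally for 14 consecutive days.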

Mus musculus [5] = assay: Antidepressant activity in kunming mouse assessed as increase in dopamine level in frontal cortex at 160 mg/kg, po measured after 14 days by HPLC-ECD analysis; format: functional, organism-based; conditions: time 14.0 day; outline: as §1
[6] = Subacute toxicity in Kunming mouse assessed as effect on lung structure at 240 mg/kg, po administered for 14 days; format: organism-based; conditions: in vivo, 336 h, time 14 day; outline: as §4
HEK293T [7] = assay: as §2, with “MT1 Q181A mutant” for “MT2”, “shift in concentration response curve” for “relative luminescence unit”, “analysis relative to agomelatine” for “analysis”; format: cell-based; conditions: filed as agonist
Outline: (§5)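 293T cells transiently transfected with tet-inducible luciferase reporter, pCDNA3.1(+)-CMV-bArrestin2-tev and TANGO receptor plasmids (wild-type or point mutant). Next day plated at 20 000 cells/well on poly-L-lysine; drug added day 3. Day 4, Bright-Glo added, 20 min, then luminescence read. Concentration–response curves fitted; data mean ± SD.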

Mus musculus [8] = assay: Antidepressant activity in kunming mouse assessed as decrease in 5-HIAA level in thalamus at 160 mg/kg, po measured after 14 days by HPLC-ECD analysis; format: functional, organism-based; conditions: time 14.0 day; outline: as §1
Mus musculus [9] = assay: Antidepressant activity in kunming mouse assessed as increase in dopamine level in hippocampus at 160 mg/kg, po measured after 14 days by HPLC-ECD analysis; format: functional, organism-based; conditions: time 14.0 day; outline: as §1
Mus musculus [10] = assay: Antidepressant activity in kunming mouse assessed as decrease in DOPAC level in frontal cortex at 160 mg/kg, po measured after 14 days by HPLC-ECD analysis; format: functional, organism-based; conditions: time 14.0 day; outline: as §1
Mus musculus [11] = assay: Antidepressant activity in kunming mouse assessed as increase in dopamine level in hypothalamus at 160 mg/kg, po measured after 14 days by HPLC-ECD analysis; format: functional, organism-based; conditions: time 14.0 day; outline: as §1
Mus musculus [12] = assay: Antidepressant activity in Kunming mouse assessed as decrease in immobility time at 160 mg/kg, po administered two times at 1 hrs and 24 hrs and measured at last 4 mins of 6 mins test by forced swim test relative to fluoxetine; format: functional; design: scale not given: the % may be the effect or the level left; conditions: time 1444 min, 24.07 h; outline: as §3
[13] = Clearance in Kunming mouse at 80 mg/kg, po administered as single dose and measured upto 24 hrs; format: ADME, organism-based; conditions: in vivo
[14] = AUC (0 to infinity) in Kunming mouse at 80 mg/kg, po administered as single dose and measured upto 24 hrs; format: ADME, organism-based; design: time < 24 hrs, dose 80 mg/kg, route po; conditions: in vivo
Mus musculus [15] = assay: Antidepressant activity in kunming mouse assessed as increase in dopamine level in thalamus at 160 mg/kg, po measured after 14 days by HPLC-ECD analysis; format: functional, organism-based; conditions: time 14.0 day; outline: as §1
Mus musculus [16] = assay: Antidepressant activity in Kunming mouse assessed as decrease in immobility time at 160 mg/kg, po and measured after 14 days by forced swim test relative to control; format: functional; design: scale not given: the % may be the effect or the level left; conditions: time 14 day
Outline: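 Male Kunming mice, 15–18 g, given the test compound orally for 14 days. Forced swim then done in a cylinder 25 cm high and 15 cm in diameter, water 10 cm deep at 25 ± 1 °C. Swim lasted 6 min and immobility over the final 4 min was video-scored against the vehicle group.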

Mus musculus [17] = assay: Antidepressant activity in kunming mouse assessed as decrease in DOPAC level in thalamus at 160 mg/kg, po measured after 14 days by HPLC-ECD analysis; format: functional, organism-based; conditions: time 14.0 day; outline: as §1
Mus musculus [18] = assay: Antidepressant activity in kunming mouse assessed as increase in 5-HT level in hypothalamus at 160 mg/kg, po measured after 14 days by HPLC-ECD analysis; format: functional, organism-based; conditions: time 14.0 day; outline: as §1
[19] = Subacute toxicity in Kunming mouse assessed as effect on heart structure at 240 mg/kg, po administered for 14 days; format: organism-based; conditions: in vivo, 336 h, time 14 day; outline: as §4
[20] = target: T2, Melatonin receptor type 1A (Homo sapiens, UniProt P48039); assay: Agonist activity at human MT1 receptor expressed in HEK293 cells by Fluo-8 based calcium assay; format: functional, cell-based
HEK293T [21] = assay: as §2, with “MT1 N162A mutant” for “MT2”, “shift in concentration response curve” for “relative luminescence unit”, “analysis relative to agomelatine” for “analysis”; format: cell-based; conditions: filed as agonist; outline: as §5
[22] = target: T2, Melatonin receptor type 1A; assay: as §2, with “MT1” for “MT2”, “tango arrestin recruitment by measuring maximum activity” for “relative luminescence unit”, “analysis relative to 2-phenylmelatonin” for “analysis”; format: functional, cell-based; conditions: filed as agonist
Outline: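 Tango arrestin recruitment: 293T cells transiently transfected with a tet-inducible luciferase reporter, CMV-βArrestin2-TEV and TANGO receptor plasmids. On day 2, replated at 20 000 cells per well on poly-L-lysine. Drug added on day 3. On day 4, luciferase reagent added for 20 min and luminescence counted. Curves fitted; data given as mean ± SD.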

Mus musculus [23] = assay: Antidepressant activity in kunming mouse assessed as decrease in DOPAC level in hippocampus at 160 mg/kg, po measured after 14 days by HPLC-ECD analysis; format: functional, organism-based; conditions: time 14.0 day; outline: as §1

T2 sequence (P48039 whole entry): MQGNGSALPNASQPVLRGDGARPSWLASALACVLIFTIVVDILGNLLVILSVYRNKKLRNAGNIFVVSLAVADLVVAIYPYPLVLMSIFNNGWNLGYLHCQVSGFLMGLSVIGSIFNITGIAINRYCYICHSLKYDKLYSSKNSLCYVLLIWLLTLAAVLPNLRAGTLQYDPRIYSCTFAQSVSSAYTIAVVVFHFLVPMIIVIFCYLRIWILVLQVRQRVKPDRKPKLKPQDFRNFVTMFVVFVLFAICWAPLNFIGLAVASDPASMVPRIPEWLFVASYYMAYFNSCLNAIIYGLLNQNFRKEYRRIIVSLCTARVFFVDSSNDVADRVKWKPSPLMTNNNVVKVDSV

COc1cc2c(CN3CCN(C)CC3)coc2cc1C
Activity (Mus musculus [1]): Active | EC50 [2]: 299 µM | Activity (Mus musculus [3]): 26% | Activity [4]: Non-Toxic | Activity (Mus musculus [5]): Active | Activity [6]: Non-Toxic | Activity (HEK293T [7]): Active | Activity (Mus musculus [8]): Active | Activity (Mus musculus [9]): Active | Activity (Mus musculus [10]): Active | Activity (Mus musculus [11]): Active | Activity (Mus musculus [12]): 29% | CL/F [13]: 237 mL/min | AUC [14]: 5620 ng·h/mL | Activity (Mus musculus [15]): Active | Activity (Mus musculus [16]): 28% | Activity (Mus musculus [17]): Active | Activity (Mus musculus [18]): Active | Activity [19]: Non-Toxic | EC50 [20]: 330 µM | Activity (HEK293T [21]): Active | Emax [22]: 46% | Activity (Mus musculus [23]): Active
